Compound activity: PubChem, several laboratories
The full list was thinned out, with hits kept by preference.
HSF1 inh: HSF1 inhibition; NIH3T3-HGL HSE-luciferase, MG132-induced, luminescence 8 h; active compounds read low; AID 2098; 300,000 compounds, 0.77% hits; activity change, negative = inhibition, % at 7.5 µM (by protocol);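 active = more than half of replicate wells show activity change below -50%, luminescence cut by over half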;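 note: luciferase reports HSF-1 transcriptional activity via heat shock element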
HSF1 activator: increases HSF-1 driven luciferase reporter signal; 300,000 compounds, 1.7% hits; NIH3T3-HGL HSF-1 luciferase reporter, MG132, 8 h; 100% = twice DMSO control signal; activation, % at 9 µM; AID 504408;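 active = mean replicate activation of at least 50% with a set share of replicates each reaching 50%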
T cruzi inh: blocks replication of Trypanosoma cruzi; T. cruzi beta-gal in NIH3T3, luminescence, 90 h; inhibition, % (no concentration beside the values); 300,000 compounds, 1.4% hits; AID 1885;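 active = mean inhibition across valid replicates above about 55%, limit read from the data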;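 note: signal also drops with host cell toxicity which is not excluded here; higher percent means less beta-gal luminescence so fewer parasites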
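Assay system: NIH/3T3 fibroblasts plus reporter T. cruzi. Amount: NIH/3T3 cells, 5,000 per well. Buffer or medium: DMEM, 2% fetal bovine serum. Doses: compound pinned at 50 nL/well, DMSO. Schedule: ≥90 h infection period, 3 h prior cell attachment. Signal: luminescent β-galactosidase signal after 60 min lysis. Read-out: parasite load inhibition, %.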
L major viab: inhibitors of Leishmania major promastigote growth; Leishmania major promastigotes, resazurin fluorescence viability; inhibition, % at 10 µM; 200,000 compounds, 9% hits; AID 1063; in the data active = inhibition above about 50%;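 note: promastigotes grown with compound for 44 hours at 28 °C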
Hsp70 activator: transcriptional activators of Hsp70 | 200,000 compounds, 0.04% hits | HeLa Hsp70 promoter luciferase reporter, luminescence; scaled: vehicle 0, proteasome-inhibitor control 100% | activation, % at 10 µM;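 active = activation above the mean across all tested compounds plus 3 SD, cutoff set per campaign, cut at about 5.5% in these data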
Numbers stand for hits; – = inactive; · = no result shown.

SMILES	HSF1 inh	HSF1 activator	T cruzi inh	L major viab	Hsp70 activator
CCC(=O)Nc1cccc(-n2nnnc2SCC(=O)c2ccc(C)c(C)c2)c1	–	–	–	99.4	–
Cc1ccc(CC(=O)Nc2nccs2)cc1	–	–	–	·	·
COc1ccc(-c2cc(C#N)nc(N3CCNCC3)n2)cc1	–	–	57	100	–
CCc1ccc(CN(C)C(=O)C2CCC(=O)N(Cc3ccccn3)C2)cc1 (centres undefined)	–	–	–	·	·
COc1ccc(Br)cc1CN(C)C(C)C(=O)Nc1cc([N+](=O)[O-])ccc1OC (centres undefined)	–	–	–	–	–
Cc1ccc(Sc2cc(C)nc(-c3ccccn3)n2)cc1	–	–	–	·	·
CC(C)C(=O)Nc1cccc(S(=O)(=O)c2cccc(NC(=O)C(C)C)c2)c1	–	–	–	65.9	–
CCCCOc1ccc(CSCCN=C(N)N)cc1	–	–	–	97.3	–
CCOc1ccccc1OCCOCCOc1c(Cl)cccc1Cl	-53	–	–	–	–
Clc1ccc(C2=Nn3c(nnc3-c3cc(-c4ccccc4)n[nH]3)SC2)cc1	–	–	–	–	–
O=C(Nc1nc(-c2ccncc2)cs1)C1c2ccccc2Oc2ccccc21	–	–	–	90	–
COc1ccc(C2=NN(C(=O)c3cccc([N+](=O)[O-])c3)C(c3cccc([N+](=O)[O-])c3)C2)cc1 (centres undefined)	–	–	–	53	–
O=C(Nc1cccnc1)C1CCCN(S(=O)(=O)c2ccccc2)C1 (centres undefined)	–	–	–	–	–
COC(=O)C(NC(=O)c1ccccc1)(Nc1cc(C)cc(C)n1)C(F)(F)F (centres undefined)	–	–	–	–	–
O=C(N/N=C/c1ccc(OCc2ccc(F)cc2)cc1)c1ccccc1	·	·	–	–	–
O=C(N/N=C/c1ccc(F)cc1)c1ccc(OCc2ccccc2)cc1	-75.0	–	–	·	·
COC(=O)c1cc(OC)c(OC)cc1N1C(=O)CC(C)(C)CC1=O	–	–	–	·	·
COc1cccc(C(=O)NCC(=O)NCc2cc(=O)n(C)c(=O)n2C)c1OC	–	–	–	·	·
Cc1ccccc1CO/N=C/c1[nH]ncc1Br	-85	–	–	·	·
CCCOc1cccc(C(=O)N/N=C/c2ccoc2)c1	–	–	–	·	·
OC(COc1ccc2cc(Br)ccc2c1)Cn1ccnc1 (centres undefined)	–	–	58	·	·
OCCNCCCCOc1ccc(F)cc1	–	–	–	63.0	–
Cc1cc(C)c(C)c(S(=O)(=O)ON2C(=O)c3ccccc3C2=O)c1C	–	52.4	–	–	–
CN1CCN(CC(=O)Nc2nc(-c3ccccc3)cs2)CC1	–	–	–	–	–
C#CCOCCOCCOCCNc1nc(N2CCN(C(=O)[C@H]([C@@H](C)CC)n3cc([C@@H](N)CO)nn3)CC2)nc(N2CCN(C(=O)[C@H](Cc3cc4ccccc4[nH]3)n3cc([C@@H](N)Cc4ccc(O)cc4)nn3)CC2)n1	–	–	–	·	·
SMILES	HSF1 inh	HSF1 activator	T cruzi inh	L major viab	Hsp70 activator
COc1cc(C(=O)N(C)CCOc2ccc(C)cc2)ccc1OC1CCN(C(C)=O)CC1	–	–	–	·	·
Clc1ccc(OCCn2ccnc2)cc1Cl	–	–	59	·	·
COc1ccc(NC(=O)c2[nH]c(C)c(C(C)=O)c2C)cc1S(=O)(=O)Nc1ccc(Br)cc1	–	89	56	·	·
Cc1cc(NC(=O)CSc2nnc(-c3ccc(Br)o3)n2Cc2ccccc2)no1	–	–	–	–	–
Cc1cccc(NC(=O)C2C3C=CC(O3)C2C(=O)O)c1 (centres undefined)	–	–	–	·	·
CCOCCCNC(=S)Nc1ccc2nc(N3CCCC3)cc(C)c2c1	–	–	–	99.6	–
Cc1ccc2oc(C(Cl)(Cl)Cl)cc(=O)c2c1	–	52.3	–	56.3	–
Cn1c2c(c(=O)n(C)c1=O)C(CC(=O)Nc1ccccc1F)C(=O)N2 (centres undefined)	–	–	–	·	·
Cc1ccc(NC(=O)CC(=O)c2ccccc2)cc1C	–	–	–	·	·
C/C=C/c1ccc(OCCCCNCc2ccco2)c(OC)c1	–	–	–	93	–
COC(=O)c1cc(S(=O)(=O)N2CCC(c3cc(OC)ccc3OC)C2)c[nH]1 (centres undefined)	–	–	–	·	·
CCC1(C)CC2(CCCN(CCC(=O)c3ccccc3)C2)CCO1 (centres undefined)	–	–	–	69.3	–
Cc1cc(S(=O)(=O)N(Cc2ccccc2F)C2CC2)ccc1-n1cnnn1	–	–	–	100	–
O=C1CC(c2ccccc2F)c2cc3c(cc2N1)CCC3 (centres undefined)	·	·	–	96.9	–
Cc1nc2c(-c3ccccc3)cnn2c(N)c1-c1ccccc1	-87	–	–	·	·
CS(=O)(=O)N1N=C(c2ccc(Br)cc2)CC1c1ccc2c(c1)OCO2 (centres undefined)	–	77	–	–	–
Cc1ccc(-c2nc(CSCC(=O)NCCCN3CCOCC3)c(C)o2)cc1	–	–	–	53	–
COc1cc(N=Nc2ccc3ccccc3c2)ccc1O	–	55.3	–	·	·
Cc1ccc(Cn2ncc3c(N4CCN(C)CC4)ncnc32)cc1	-74.6	–	–	–	–
C=CCn1c(SCC(=O)Nc2ccc(C(=O)O)cc2)nnc1-c1cccnc1	–	–	–	·	·
O=C(N/N=C(\c1ccccc1)c1ccccn1)c1cccc([N+](=O)[O-])c1	·	·	58	100	–
COc1ccc(N2C(=O)CC2(C#N)c2ccc(OCc3ccccc3)cc2)cc1 (centres undefined)	–	–	–	68.2	–
COc1ccc(Nc2cc(Nc3ccccc3)ncn2)cc1	–	–	–	·	·
COc1ccc(S(=O)(=O)Nc2cc(OC)c(NC(=O)c3ccco3)cc2OC)cc1	–	–	–	–	–
CC1(C)Cc2c(C#N)c(SCC(=O)O)nc(N3CCOCC3)c2CO1	–	–	–	·	·
SMILES	HSF1 inh	HSF1 activator	T cruzi inh	L major viab	Hsp70 activator
Cc1cc(Br)cc2c(C(=O)NCC3CCCO3)cc(-c3ccccc3)nc12 (centres undefined)	–	–	–	·	·
COC(=O)c1sc2nc(C)nc(SCC(=O)N3CCC(C(=O)O)CC3)c2c1C	–	–	–	–	–
OC(CNc1ccccc1)COc1ccc(OCC(O)CNc2ccccc2)cc1 (centres undefined)	–	–	63	66	–
O=P(OCC1CC1)(c1ccccc1)c1ccccc1	–	–	–	–	–
COc1ccc(S(=O)(=O)Cc2ccc(C(=O)NCc3ccc(C)cc3)o2)cc1	–	–	–	·	·
CN(C)c1ccc(C(=S)N2CCCC2)cc1Br	–	–	–	·	·
COc1ccc(OC)c(Nc2nc(-c3sc(NC(=O)C(C)(C)C)nc3C)cs2)c1	–	–	–	93.2	–
O=C(COc1ccc(S(=O)(=O)N2CCCC2)cc1)N1CCCC1	–	–	–	·	·
COc1ccc(NC(=O)c2[nH]c(C)c(C(C)=O)c2C)cc1Cl	–	–	–	–	–
